Converted amounts (≈) assume the structure as drawn. The source made the active and inactive calls. The calls are words filed in the database; no cut-off is given here.
Experiments:
[1] = test system: Candida albicans; experiment: Fungicidal activity against Candida albicans MTCC 3018 assessed as fungal killing incubated for 24 hrs; format: functional; conditions: MTCC 3018, 24 h
Procedure, shortened: (§1)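 Compound at 125–0.97 µg/mL in Mueller Hinton broth in microcentrifuge tubes, each Candida strain added, held 24 h at 37 °C. 10 µL of the treated suspension plated on Mueller Hinton agar and incubated a further 24 h at 37 °C. MFC is the lowest concentration that kills the strain. Duplicates, means reported.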

[2] = test system: Nakaseomyces glabratus; experiment: Antifungal activity against Candida glabrata MTCC 3019 assessed as inhibition of fungal growth incubated for 24 hrs by agar well diffusion method; format: functional; conditions: MTCC 3019, 24 h
Procedure, shortened: (§2)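 Candida strains from MTCC, pre-cultured and spread on Mueller Hinton agar. Wells received compound dissolved in 10% DMSO, 125–0.97 µg/mL; miconazole standard over the same range, DMSO negative control. After 24 h at 37 °C, MIC was read as the lowest concentration giving an inhibition zone. Duplicate experiments, means given.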

[3] = test system: Nakaseomyces glabratus; experiment: Ratio of MFC to MIC against Candida glabrata MTCC 3019; format: functional
Procedure, shortened: (§3)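 MIC by agar well diffusion: Candida lawns on Mueller-Hinton agar, wells loaded with compound in 10% DMSO (125–0.97 µg/mL), 24 h at 37 °C, lowest concentration giving an inhibition zone. MFC: compound in Mueller-Hinton broth (125–0.97 µg/mL) with yeast, 24 h at 37 °C, 10 µL plated on agar, lowest killing concentration after 24 h. Ratio is MFC/MIC.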

[4] = test system: Pichia kudriavzevii; experiment: Antifungal activity against Candida krusei MTCC 3020 assessed as inhibition of fungal growth incubated for 24 hrs by agar well diffusion method; format: functional; conditions: MTCC 3020, 24 h; procedure, shortened: as §2
[5] = test system: Candida albicans; experiment: Ratio of MFC to MIC against Candida albicans MTCC 7315; format: functional; procedure, shortened: as §3
[6] = test system: Candida albicans; experiment: Fungicidal activity against Candida albicans MTCC 1637 assessed as fungal killing incubated for 24 hrs; format: functional; conditions: MTCC 1637, 24 h; procedure, shortened: as §1
[7] = test system: Candida albicans; experiment: Ratio of MFC to MIC against Candida albicans MTCC 3018; format: functional; procedure, shortened: as §3
[8] = test system: Candida albicans; experiment: Antifungal activity against Candida albicans MTCC 7315 assessed as inhibition of fungal growth incubated for 24 hrs by agar well diffusion method; format: functional; conditions: MTCC 7315, 24 h; procedure, shortened: as §2
[9] = test system: Raoultella planticola; experiment: Antibacterial activity against Klebsiella planticola MTCC 530 assessed as inhibition of bacterial growth incubated for 24 hrs by agar well diffusion method; format: functional
Procedure, shortened: (§4)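 Strains from MTCC; inoculum at 0.5 McFarland spread on Mueller-Hinton agar; 6 mm wells loaded with compound over 125–0.97 µg/mL; ciprofloxacin positive control (same range), DMSO negative control. Plates held 24 h at 37 °C; MIC taken as lowest concentration giving a clear inhibition zone. Triplicate runs, mean MIC reported.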

[10] = test system: Candida albicans; experiment: Antifungal activity against Candida albicans MTCC 4748 assessed as inhibition of fungal growth incubated for 24 hrs by agar well diffusion method; format: functional; conditions: MTCC 4748, 24 h; procedure, shortened: as §2
[11] = test system: Pichia sporocuriosa; experiment: Ratio of MFC to MIC against Issatchenkia hanoiensis MTCC 4755; format: functional; procedure, shortened: as §3
[12] = test system: Escherichia coli; experiment: Antibacterial activity against Escherichia coli MTCC 739 assessed as inhibition of bacterial growth incubated for 24 hrs by agar well diffusion method; format: functional; procedure, shortened: as §4
[13] = test system: Candida albicans; experiment: Fungicidal activity against Candida albicans MTCC 227 assessed as fungal killing incubated for 24 hrs; format: functional; conditions: MTCC 227, 24 h; procedure, shortened: as §1
[14] = test system: Candida albicans; experiment: Fungicidal activity against Candida albicans MTCC 183 assessed as fungal killing incubated for 24 hrs; format: functional; conditions: MTCC 183, 24 h; procedure, shortened: as §1
[15] = biological target: Lanosterol 14-alpha demethylase (Candida albicans (strain SC5314 / ATCC MYA-2876) (Yeast), UniProt P10613); experiment: Inhibition of CYP51 in Candida albicans MTCC 3017 assessed as reduction in ergosterol level incubated for 20 hrs by UV-visible spectrophotometry analysis
Chain of Lanosterol 14-alpha demethylase (P10613 whole entry): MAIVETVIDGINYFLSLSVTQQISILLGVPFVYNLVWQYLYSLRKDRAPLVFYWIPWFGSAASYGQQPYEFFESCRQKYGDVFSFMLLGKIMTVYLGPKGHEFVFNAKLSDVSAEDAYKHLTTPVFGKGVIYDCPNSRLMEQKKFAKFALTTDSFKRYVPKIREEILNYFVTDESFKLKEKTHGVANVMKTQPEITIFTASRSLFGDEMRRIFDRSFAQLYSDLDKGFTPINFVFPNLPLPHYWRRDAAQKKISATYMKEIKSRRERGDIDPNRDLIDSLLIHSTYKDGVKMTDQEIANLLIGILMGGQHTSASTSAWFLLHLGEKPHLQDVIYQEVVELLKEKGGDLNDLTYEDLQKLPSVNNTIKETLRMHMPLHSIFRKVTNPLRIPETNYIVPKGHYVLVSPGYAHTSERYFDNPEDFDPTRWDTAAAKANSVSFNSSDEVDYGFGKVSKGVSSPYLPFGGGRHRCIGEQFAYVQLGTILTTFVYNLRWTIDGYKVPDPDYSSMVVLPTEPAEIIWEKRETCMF
Procedure, shortened: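 Modified Breivik–Owades sterol method: Mueller Hinton broth with compound at 0, 2, 4, 8, 16 µg/mL, inoculated with single Candida colonies, shaken at 200 rpm for 20 h at 30 °C. Pellets washed and weighed, saponified in 25% alcoholic KOH for 70 min at 90 °C, sterols extracted into n-heptane, diluted 1:5 in ethanol and scanned at 230–310 nm. Triplicates.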

[16] = test system: Candida albicans; experiment: Antifungal activity against Candida albicans MTCC 227 assessed as inhibition of fungal growth incubated for 24 hrs by agar well diffusion method; format: functional; conditions: MTCC 227, 24 h; procedure, shortened: as §2
[17] = test system: Pichia sporocuriosa; experiment: Antifungal activity against Issatchenkia hanoiensis MTCC 4755 assessed as inhibition of fungal growth incubated for 24 hrs by agar well diffusion method; format: functional; conditions: MTCC 4755, 24 h; procedure, shortened: as §2
[18] = test system: Candida albicans; experiment: Fungicidal activity against Candida albicans MTCC 7315 assessed as fungal killing incubated for 24 hrs; format: functional; conditions: MTCC 7315, 24 h; procedure, shortened: as §1
[19] = test system: Candida albicans; experiment: Ratio of MFC to MIC against Candida albicans MTCC 1637; format: functional
[20] = test system: Candida albicans; experiment: Fungicidal activity against Candida albicans MTCC 4748 assessed as fungal killing incubated for 24 hrs; format: functional; conditions: MTCC 4748, 24 h; procedure, shortened: as §1
[21] = test system: Candida albicans; experiment: Ratio of MFC to MIC against Candida albicans MTCC 4748; format: functional; procedure, shortened: as §3
[22] = test system: Pichia sporocuriosa; experiment: Fungicidal activity against Issatchenkia hanoiensis MTCC 4755 assessed as fungal killing incubated for 24 hrs; format: functional; conditions: MTCC 4755, 24 h; procedure, shortened: as §1
[23] = test system: Candida albicans; experiment: Antifungal activity against Candida albicans MTCC 1637 assessed as inhibition of fungal growth incubated for 24 hrs by agar well diffusion method; format: functional; conditions: MTCC 1637, 24 h; procedure, shortened: as §2
[24] = test system: Candida albicans; experiment: Antifungal activity against Candida albicans MTCC 3018 assessed as inhibition of fungal growth incubated for 24 hrs by agar well diffusion method; format: functional; conditions: MTCC 3018, 24 h; procedure, shortened: as §2
[25] = test system: Candida parapsilosis; experiment: Ratio of MFC to MIC against Candida parapsilosis MTCC 1744; format: functional; procedure, shortened: as §3
[26] = test system: Micrococcus luteus; experiment: Antibacterial activity against Micrococcus luteus MTCC 2470 assessed as inhibition of bacterial growth incubated for 24 hrs by agar well diffusion method; format: functional; procedure, shortened: as §4
[27] = test system: Candida albicans; experiment: Induction of ROS generation in Candida albicans MTCC 3017 assessed as accumulation of intracellular ROS level by measuring fluorescence intensity at 5 to 25 ug/ml after 24 hrs by DCFH-DA probe based fluorimetric assay; format: functional, organism-based
Procedure, shortened: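 C. albicans MTCC 3017 biofilms grown 24 h at 37 °C in 96-well plates, then treated 24 h with compound at 0, 5, 10, 15, 20, 25 µg/mL; untreated cells served as control. Cells then loaded with 10 µM DCFH-DA for 24 h in the dark, and fluorescence read at 485 nm excitation and 535 nm emission. Triplicates.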

[28] = test system: Candida albicans; experiment: Ratio of MFC to MIC against Candida albicans MTCC 227; format: functional; procedure, shortened: as §3
[29] = test system: Candida albicans; experiment: Antifungal activity against Candida albicans MTCC 3017 assessed as inhibition of fungal growth incubated for 24 hrs by agar well diffusion method; format: functional; conditions: MTCC 3017, 24 h; procedure, shortened: as §2
[30] = test system: Candida parapsilosis; experiment: Fungicidal activity against Candida parapsilosis MTCC 1744 assessed as fungal killing incubated for 24 hrs; format: functional; conditions: Lodderomyces parapsilosis, MTCC 1744, 24 h; procedure, shortened: as §1
[31] = test system: Nakaseomyces glabratus; experiment: Fungicidal activity against Candida glabrata MTCC 3019 assessed as fungal killing incubated for 24 hrs; format: functional; conditions: MTCC 3019, 24 h; procedure, shortened: as §1
[32] = test system: Staphylococcus aureus; experiment: Antibacterial activity against Staphylococcus aureus MLS-16 MTCC 2940 assessed as inhibition of bacterial growth incubated for 24 hrs by agar well diffusion method; format: functional; procedure, shortened: as §4
[33] = test system: Pichia kudriavzevii; experiment: Fungicidal activity against Candida krusei MTCC 3020 assessed as fungal killing incubated for 24 hrs; format: functional; conditions: MTCC 3020, 24 h; procedure, shortened: as §1
[34] = test system: Candida albicans; experiment: Antifungal activity against Candida albicans MTCC 183 assessed as inhibition of fungal growth incubated for 24 hrs by agar well diffusion method; format: functional; conditions: MTCC 183, 24 h; procedure, shortened: as §2
[35] = test system: Staphylococcus aureus; experiment: Antibacterial activity against Staphylococcus aureus MTCC 96 assessed as inhibition of bacterial growth incubated for 24 hrs by agar well diffusion method; format: functional; procedure, shortened: as §4
[36] = test system: Bacillus subtilis; experiment: Antibacterial activity against Bacillus subtilis MTCC 121 assessed as inhibition of bacterial growth incubated for 24 hrs by agar well diffusion method; format: functional; procedure, shortened: as §4
[37] = test system: Candida parapsilosis; experiment: Antifungal activity against Candida parapsilosis MTCC 1744 assessed as inhibition of fungal growth incubated for 24 hrs by agar well diffusion method; format: functional; conditions: Lodderomyces parapsilosis, MTCC 1744, 24 h; procedure, shortened: as §2
[38] = test system: MRC5; experiment: Cytotoxicity against human MRC5 cells incubated for 48 hrs by MTT assay; format: cell-based; conditions: MRC5, 48 h
Procedure, shortened: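 Normal human lung MRC5 cells grown 24 h in 96-well plates, then exposed to a range of compound concentrations for 48 h. MTT (250 µg/mL) added for 2 h, medium replaced by DMSO, absorbance read at 570 nm. Miconazole positive control, DMSO negative control. Triplicates, mean ± S.D.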

[39] = test system: Pichia kudriavzevii; experiment: Ratio of MFC to MIC against Candida krusei MTCC 3020; format: functional; procedure, shortened: as §3
[40] = test system: Pseudomonas aeruginosa; experiment: Antibacterial activity against Pseudomonas aeruginosa MTCC 2453 assessed as inhibition of bacterial growth incubated for 24 hrs by agar well diffusion method; format: functional; procedure, shortened: as §4
[41] = test system: Candida albicans; experiment: Ratio of MFC to MIC against Candida albicans MTCC 183; format: functional

- MIC [2]: 3.9 µg/mL (≈ 9.37 µM)
- MIC [4]: 3.9 µg/mL (≈ 9.37 µM)
- MIC [8]: 3.9 µg/mL (≈ 9.37 µM)
- MIC [10]: 3.9 µg/mL (≈ 9.37 µM)
- MIC [12]: inactive
- inhibition (INH) [15]: Dose-dependent effect
- MIC [16]: 3.9 µg/mL (≈ 9.37 µM)
- MIC [17]: 3.9 µg/mL (≈ 9.37 µM)
- MIC [23]: 3.9 µg/mL (≈ 9.37 µM)
- MIC [24]: 3.9 µg/mL (≈ 9.37 µM)
- MIC [26]: inactive
- MIC [29]: 3.9 µg/mL (≈ 9.37 µM)
- MIC [32]: inactive
- MIC [34]: 3.9 µg/mL (≈ 9.37 µM)
- MIC [35]: inactive
- MIC [36]: inactive
- MIC [37]: 3.9 µg/mL (≈ 9.37 µM)
- MIC [40]: inactive
Compound: Clc1ccc(COC(Cn2ccnc2)c2ccc(Cl)cc2Cl)c(Cl)c1 (stereo unspecified) [MICONAZOLE]
- MFC [1]: 7.8 µg/mL (≈ 18.7 µM)
- Ratio [3]: 2
- Ratio [5]: 2
- MFC [6]: 7.8 µg/mL (≈ 18.7 µM)
- Ratio [7]: 2
- MIC [9]: inactive
- Ratio [11]: 2
- MFC [13]: 7.8 µg/mL (≈ 18.7 µM)
- MFC [14]: 7.8 µg/mL (≈ 18.7 µM)
- MFC [18]: 7.8 µg/mL (≈ 18.7 µM)
- Ratio [19]: 2
- MFC [20]: 7.8 µg/mL (≈ 18.7 µM)
- Ratio [21]: 2
- MFC [22]: 7.8 µg/mL (≈ 18.7 µM)
- Ratio [25]: 2
- Activity [27]: Active
- Ratio [28]: 2
- MFC [30]: 7.8 µg/mL (≈ 18.7 µM)
- MFC [31]: 7.8 µg/mL (≈ 18.7 µM)
- MFC [33]: 7.8 µg/mL (≈ 18.7 µM)
- IC50 [38]: 61.7 µg/mL (≈ 148 µM)
- Ratio [39]: 2
- Ratio [41]: 2

Reference: ChEMBL document CHEMBL4373647, “Design, synthesis, and antimicrobial evaluation of 1,4-dihydroindeno[1,2-c]pyrazole tethered carbohydrazide hybrids: exploring their in silico ADMET, ergosterol inhibition and ROS inducing potential” (Medchemcomm, 2019)
